{
  "source": "paper PMC7286531",
  "about": "(Organic & biomolecular chemistry, 2020)",
  "key": {"[1]": {"tested_on": "STAT3 phosphorylated on tyrosine 705 (pSTAT3)", "assay": "G-CSF-induced intracellular STAT3 phosphorylation assay in AML cell lines", "type": "cell-based, human", "conditions": "Kasumi-1 / Kasumi cells", "in_short": "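Kasumi-1 human AML cells (also other AML lines) were exposed to a concentration series of test compound and stimulated with G-CSF to induce STAT3 phosphorylation. Cells were then lysed, and STAT3 phosphorylated on Tyr705 was quantified with a fluorescent anti-pSTAT3 antibody. IC50 was taken from the concentration series; mean ±SD, n = 3.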"}, "[2]": {"assay": "Stability in aqueous buffer under air", "type": "physicochemical", "conditions": "C188–9: within 4 hours"}},
  "data": [
    {"smiles": "COc1ccc(S(=O)(=O)Nc2cc(-c3c(O)ccc4ccccc34)c(O)c3ccccc23)cc1", "note": "[C188–9]", "values": [
      {"measurement": "inhibition of G-CSF-induced STAT3 phosphorylation, result in words", "setting": "[1]", "result": "exceptionally resistant"},
      {"measurement": "stability in aqueous buffer in air, result in words", "setting": "[2]", "result": "Significant decomposition"}
    ]}
  ]
}
